TRPC4 inh = inhibitors of mouse TRPC4 channel. Q9QUQ5. HEK293 TRPC4beta/mu-opioid, DAMGO-evoked Fluo4 calcium flux; active compounds read low. B-score at 10 µM. actives 0.39% (n = 300,000). AID 2247;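 active = B-score over 3 SD under the library average, no early fluorescence shift, positive overall ratio signal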
Target sequence (Q9QUQ5 whole entry, looked up): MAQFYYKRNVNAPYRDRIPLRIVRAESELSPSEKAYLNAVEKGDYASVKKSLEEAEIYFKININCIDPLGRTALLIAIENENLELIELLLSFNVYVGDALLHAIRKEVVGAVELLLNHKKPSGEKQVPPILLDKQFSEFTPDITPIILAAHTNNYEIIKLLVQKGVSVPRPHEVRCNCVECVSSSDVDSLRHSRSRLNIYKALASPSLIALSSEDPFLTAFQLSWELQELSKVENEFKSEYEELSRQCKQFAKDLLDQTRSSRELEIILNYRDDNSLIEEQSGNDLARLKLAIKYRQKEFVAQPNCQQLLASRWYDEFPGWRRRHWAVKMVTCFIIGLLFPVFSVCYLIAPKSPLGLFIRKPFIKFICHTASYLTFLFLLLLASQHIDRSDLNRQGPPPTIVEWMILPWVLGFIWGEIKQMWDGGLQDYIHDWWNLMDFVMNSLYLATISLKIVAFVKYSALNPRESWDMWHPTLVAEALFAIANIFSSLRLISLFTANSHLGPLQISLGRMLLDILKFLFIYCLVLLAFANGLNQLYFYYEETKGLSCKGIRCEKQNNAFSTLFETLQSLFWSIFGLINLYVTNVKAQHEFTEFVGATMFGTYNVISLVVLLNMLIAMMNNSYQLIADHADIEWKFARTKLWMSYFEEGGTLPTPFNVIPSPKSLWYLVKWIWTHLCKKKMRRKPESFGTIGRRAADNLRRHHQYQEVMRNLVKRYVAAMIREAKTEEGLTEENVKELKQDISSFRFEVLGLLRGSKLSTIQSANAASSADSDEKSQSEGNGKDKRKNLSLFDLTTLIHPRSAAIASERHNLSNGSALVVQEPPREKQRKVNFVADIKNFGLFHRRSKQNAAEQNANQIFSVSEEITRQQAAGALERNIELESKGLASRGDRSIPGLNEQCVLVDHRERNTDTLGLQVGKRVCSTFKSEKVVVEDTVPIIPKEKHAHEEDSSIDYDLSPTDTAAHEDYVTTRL
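Material: HEK293 cells with stable TRPC4beta plus mu-opioid receptor expression / Probe or stimulus: DAMGO in two steps, submaximal then maximal / Compound: single concentration per test compound / Technique: kinetic Fluo4 fluorescence imaging of calcium influx / Read-out: per-well B score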
TRPC6 activator = activators of mouse TRPC6 channel. AID 2550. actives 0.13% (n = 310,000). Q61143. HEK293-TRPC6 membrane potential dye fluorescence; active compounds read high. B-score at 10 µM;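 active = B-score of the integrated fluorescence ratio above library mean plus 3 SD, and starting fluorescence ratio within library mean plus 5 SD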;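 note: higher score means more depolarization so channel activation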
TRPC6 inh = mouse TRPC6 channel inhibition | Q61143 | HEK293-TRPC6, membrane potential dye, ACh-evoked depolarization; active compounds read low | B-score at 10 µM | actives 1.1% (n = 310,000) | AID 2553;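 active = B-score under library mean minus 3 SD, initial fluorescence not abnormally high, positive integrated signal ratio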;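 note: B-score derived from integrated fluorescence ratio over the kinetic read; more negative B-score means stronger inhibition of depolarization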
TRPC4 PAM = allosterically enhances the mouse TRPC4 cation channel | Q9QUQ5 | HEK293 TRPC4beta/mu-opioid, DAMGO EC20, Fluo-4 Ca2+ flux; active compounds read high | B-score at 10 µM | actives 0.42% (n = 310,000) | AID 2227;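 active = B-score of calcium response area above 5 SD of library B-scores, with initial fluorescence ratio within 5 SD of library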;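 note: B-score of integrated fluorescence ratio over time as area under calcium response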
TRPC4 agonist = activators of mouse TRPC4 channel. HEK293 TRPC4beta/mu-opioid, Fluo4 calcium fluorescence; active compounds read high. B-score at 10 µM. actives 0.49% (n = 310,000). AID 2237;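 active = B-score above 5 SD of library B-scores, and initial fluorescence ratio not above library mean plus 5 SD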;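 note: positive B-score marks a calcium rise read as TRPC4 activation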
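Material: HEK293 stable line with TRPC4beta plus mu-opioid receptor; technique: Fluo4 calcium-sensitive dye fluorescence, kinetic, 1 Hz baseline; timing: Fluo4 dye loading 45 min at room temperature, 110 s recording; controls: assay buffer as low control, maximal DAMGO as high control; read-out: integrated baseline-normalised fluorescence ratio, converted to per-well B score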
Numbers without * were called inactive; i = inactive; . = no result shown. Hits are enriched below; roughly 2.3% of the tested compounds scored in any of these assays.

SMILES | TRPC4 inh | TRPC6 activator | TRPC6 inh | TRPC4 PAM | TRPC4 agonist
CCOC(=O)Cc1csc(NC(=O)c2sc3nc4c(C)cc(C)cc4cc3c2N)n1 | i | i | i | i | i
O=C(COC(=O)C1CC1)Nc1nc(-c2ccc(F)c(F)c2)cs1 | -6* | i | i | i | i
N/C(Cc1cccc2ccccc12)=N\OC(=O)c1cccs1 | -6* | i | i | i | i
Cc1ccc(C)c(S(=O)(=O)N2CCN(C(=O)CCc3nc4ccccc4c(=O)[nH]3)CC2)c1 | i | i | i | i | 194*
CC(=O)Nc1ccc(NC2CCCCC2NS(=O)(=O)c2ccccc2)cc1 (stereo unspecified) | i | i | i | i | i
COc1ccc(CCC(=O)N2CC(C)OC(C)C2)cc1 (stereo unspecified) | i | i | i | i | i
CCCCC(=O)NC(=S)NNC(=O)c1ccc(Cl)cc1Cl | i | i | i | i | 165*
NC(=O)c1nsc(C(=O)N(Cc2ccco2)C(C(=O)NCC2CCCO2)c2ccc(F)cc2)c1N (stereo unspecified) | -6* | i | i | i | i
COCCNCC(O)CON=C1c2ccccc2-c2ccccc21 (stereo unspecified) | i | i | i | i | 55*
CCOC(=O)C1(CCc2ccccc2)CCN(Cc2c(O)cccc2OC)CC1 | i | i | i | i | 79*
CCN(Cc1ccccc1)S(=O)(=O)c1ccc(C(=O)N(CCCN(C)C)c2nc3cc4c(cc3s2)OCCO4)cc1 | i | i | i | i | i
CC(=O)O[C@H]1CC[C@@]2(C)C(CCC3C2CC[C@]2(C)OC(=O)CCC32)C1 (stereo partly specified) | i | i | i | 10* | i
Cc1cccc(N/N=C(\C(N)=O)C2=NC(C)(C)Cc3ccccc32)c1 | i | i | i | 14* | i
CCOc1cc(S(=O)(=O)NCc2ccccc2)c(OCC)cc1-n1cnnn1 | i | i | i | i | i
O=C(NNC(=S)Nc1ccc(F)c(Cl)c1)c1ccccc1Br | i | i | i | i | i
CCN1CCN(CCCOc2ccc(Cl)cc2Br)CC1 | i | i | i | i | i
COC(=O)C1CC(Cl)CN1c1ncc(C(F)(F)F)cc1Cl (stereo unspecified) | i | i | i | 11* | i
Cc1n[nH]c(C)c1Cc1c(F)cccc1Cl | -6* | i | i | i | i
C/C(=N/NC(=O)CNC(=O)c1ccccc1F)c1ccc2c(c1)CCCC2 | i | i | i | i | i
Cc1ccc(C)c(-c2csc(N)c2C(=O)OC(C)C)c1 | i | i | i | i | i
O=C(c1ccc2c(c1)OCO2)C1CCCN(Cc2cccn2-c2cccnc2)C1 (stereo unspecified) | -6* | i | i | i | i
COc1ccc(N2CCN(CC(O)COc3ccc4c(c3)CCC4)CC2)cc1 (stereo unspecified) | i | i | i | i | i
CN(C)c1ccc(C(=O)C(O)c2ccc(C(C)(C)C)cc2)cc1 (stereo unspecified) | i | i | i | i | i
CCOC(=O)C1=C(C)NC(=O)C1CC(=O)O (stereo unspecified) | i | i | i | i | i
N=c1c(C(=O)NCc2ccccc2)cc2c(=O)n3ccccc3nc2n1Cc1ccco1 | i | i | i | i | i
SMILES | TRPC4 inh | TRPC6 activator | TRPC6 inh | TRPC4 PAM | TRPC4 agonist
COc1ccc(C(CNC(=O)c2oc3ccc(Cl)cc3c2C)N2CCCCC2)cc1 (stereo unspecified) | -5* | i | i | i | i
COc1ccccc1C(=O)Nc1ccnn1C1CCN(Cc2ccn[nH]2)CC1 | i | i | i | i | i
CC(C)CN(C(=O)COC(=O)CCC(=O)c1ccc(Cl)cc1)c1c(N)n(Cc2ccccc2)c(=O)[nH]c1=O | i | i | i | 114* | i
O=C1CC(NS(=O)(=O)c2cccs2)CN1c1ccc(Cl)cc1 (stereo unspecified) | i | i | i | i | i
N#C/C(=C\c1ccc(-c2ccc([N+](=O)[O-])cc2Br)o1)C(=O)N1CCN(c2ccccc2)CC1 | i | i | i | i | i
C=CCn1cnc2scc(-c3ccc(CC)cc3)c2c1=O | -6* | i | i | i | i
Cc1cc(Nc2cccc(F)c2)n2c(n1)nc1ccccc12 | i | i | i | i | i
Cc1ccc(-c2nnc(SCC(=O)NNC(=O)COc3cccc(C)c3)n2C)cc1 | i | i | i | i | i
NC(=O)c1sc(=S)n2c1[nH]c(=O)c1sccc12 | i | i | i | 10* | i
NC(=O)c1ccc(Oc2ccc3c(c2)CCC3)c([N+](=O)[O-])c1 | i | i | i | 24* | i
CN(C)CCn1c(=S)[nH]c2ccccc2c1=O | i | i | i | 11* | i
CN(CC(O)COc1ccc2ccccc2c1)C1CCCCC1 (stereo unspecified) | i | i | i | i | i
O=C(CCCOc1ccc(Cl)cc1)NC1CCCCC1 | i | i | i | i | i
Cc1ccc(SC[C@H](Cc2ccccc2)N2CCN(C)CCC2=O)cc1 | . | i | i | i | 81*
O=c1c2cc(Br)ccc2nc(-c2ccc(Cl)cc2)n1O | i | i | i | i | 175*
C/C(CCc1ccc2c(c1)OCO2)=N\N=C(/N)SC1CC(=O)N(c2ccccc2F)C1=O (stereo unspecified) | i | i | i | i | i
CN1c2ccc([N+](=O)[O-])cc2N(C)C1(C)c1ccccc1 (stereo unspecified) | i | i | i | i | i
CCOC(=O)N1CCC(N(CCOC)C(=O)Nc2ccc(CC)cc2)CC1 | i | i | i | i | i
Cc1nc(N2CCN(C)CC2)c2c3c(sc2n1)CCCC3 | i | i | -5.4* | i | i
COc1cc(=O)n2c(-c3ccccc3)csc2n1 | -7* | i | i | i | i
N#Cc1cccc2c1-c1ccccc1/C2=N/NC(N)=O | -6* | i | i | i | i
COc1cc(-c2n[nH]c(=S)n2/N=C/c2cccn2C)cc(OC)c1OC | i | i | i | i | 52*
CC(C(=O)Nc1ccc(O)cc1C(=O)O)N1C(=O)/C(=C\c2cccs2)SC1=S (stereo unspecified) | i | i | i | i | i
CC12CCCCN1CCCc1c2[nH]c2ccccc12 (stereo unspecified) | i | i | i | i | 91*
CCCCCCn1c(N2CCN(c3ccccc3)CC2)nc2c1c(=O)n(C)c(=O)n2C | i | i | i | 94* | i
CCOC(=O)C1NC(=O)CC1c1ccccc1 (stereo unspecified) | i | i | i | i | i

Source: PubChem BioAssay (Johns Hopkins Ion Channel Center)
